Usually pIC50 stands for the negative decadic logarithm of the IC50, by convention in mol/L.

SMILES strings stand for the structures. pIC50: −log10 of the molar value.

This note sets out measurements from ChEMBL document CHEMBL1649381, “Domino approach to 2-aroyltrimethoxyindoles as novel heterocyclic combretastatin A4 analogues” (Eur J Med Chem, 2011).

One assay deals with B16. The assay can be described thus: Cytotoxicity against mouse B16 cells assessed as reduction in cell viability after 48 hrs by MTT assay. The format is functional, cell-based. The note with it: B16, 48 h. The procedure, abridged:
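B16 cells kept in DMEM with 2 mM L-glutamine, 10% FBS, penicillin/streptomycin at 37 °C, 5% CO2. After 48 h exposure, MTT was read at 562 nm with background subtracted. IC50 is the mean of three independent experiments.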

The nature of assay [1]: Inhibition of tubulin polymerization by DAPI fluorescent assay. The method in brief:
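Tubulin (97% pure, 1 mg/ml final) in PME buffer (100 mM PIPES, 1 mM MgSO4, 2 mM EGTA) with DAPI and graded compound, colchicine as internal control. Preincubated 45 min at room temperature, then polymerization started by adding 1 mM GTP. Run 2 h at 37 °C with fluorescence excitation at 360 nm. IC50 taken from a semi-log plot of % inhibition against concentration.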

In a further assay the test system is HCT-116. The assay can be described thus: Antiproliferative activity against human HCT116 cells after 72 hrs by MTS assay. Type of assay: functional, cell-based. The note with it: HCT-116, 72 h. The method in brief: (§1)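 Cells grown in RPMI 1640 with 10% fetal calf serum, streptomycin and fungizone at 37 °C, 5% CO2. MTS reagent was added for 2 h and absorbance read at 490. IC50 is the concentration giving 50% growth inhibition.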
(In general: Tetrazolium dyes change colour on reduction, which living cells bring about.)

The subject of the next assay is HCT-15. Nature of the assay: Antiproliferative activity against human HCT15 cells after 72 hrs by MTS assay. Type of assay: functional, cell-based. The conditions noted are these: HCT-15, 72 h. The method in brief: as §1
Another assay concerns HT-29. The assay can be described thus: Antiproliferative activity against human HT-29 cells after 72 hrs by MTS assay. The format is functional, cell-based. The note with it: HT-29, 72 h. The method in brief: as §1

For the molecule `COc1ccc(C(=O)c2cc3c(OC)c(OC)c(OC)cc3[nH]2)cc1F`, the negative-log IC50 (pIC50) was 4.80 in the assay with B16 and less than 4.70 in assay [1].

`COc1cc2[nH]c(C(=O)/C=C/c3ccccc3)cc2c(OC)c1OC`: the pIC50 in the assay on B16 is 4.80; in assay [1], less than 4.70.

On to `COc1ccc(C(=O)c2cc3cc(OC)c(OC)c(OC)c3[nH]2)cn1`, for which the values for the pIC50 (in the assay with B16; in assay [1]) were less than 4.30 and 4.74, respectively.

As for `COc1cc2cc(C(=O)c3ccccc3)[nH]c2c(OC)c1OC`, the pIC50 in the assay on B16 was less than 4.30; in assay [1] it was 5.05; in the assay with HCT-116 it was less than 4.30; in the assay on HCT-15, less than 4.30; in the assay on HT-29 it was less than 4.30.

As for `COc1cc2[nH]c(C(=O)c3ccccc3)cc2c(OC)c1OC`, the negative logarithm of the IC50 (pIC50) in the assay with B16 is 4.35; in assay [1] it was less than 4.70.

Take `COc1ccc(C(=O)c2cc3c(OC)c(OC)c(OC)cc3[nH]2)cn1`: the negative logarithm of the IC50 (pIC50) in the assay with B16 is less than 4.30; in assay [1], 4.82.

With `COc1ccc(C(=O)c2cc3cc(OC)c(OC)c(OC)c3[nH]2)cc1`, the negative logarithm of the IC50 (pIC50) in the assay with B16 is less than 4.30; in assay [1] it was 4.92.

With `COc1cc2[nH]c(C(=O)c3ccc(C)c(N)c3)cc2c(OC)c1OC`, the pIC50 was 4.44 in the assay with B16; 5.00 in assay [1]; 5.70 in the assay with HCT-116; 6.49 in the assay with HCT-15; 6.00 in the assay with HT-29.

For the molecule `COc1cc2cc(C(=O)/C=C/c3ccccc3)[nH]c2c(OC)c1OC`, the pIC50 with B16 was 4.48; in assay [1], 4.74.

As to `COc1ccc(C(=O)c2cc3c(OC)c(OC)c(OC)cc3[nH]2)cc1`, the pIC50 with B16 is less than 4.30; in assay [1], 5.05; in the assay on HCT-116, 5.38; in the assay on HCT-15, 6.35; in the assay with HT-29 it was 5.91.

As for `COc1cc2[nH]c(C(=O)c3ccc(C)cc3)cc2c(OC)c1OC`, the pIC50 is 5.00 in the assay on B16; 5.40 in assay [1]; 5.55 in the assay on HCT-116; 6.21 in the assay with HCT-15; 5.96 in the assay with HT-29.

Take `COc1ccc(/C=C\c2cc(OC)c(OC)c(OC)c2)cc1O` [COMBRETASTATIN A4]: the negative logarithm of the IC50 (pIC50) was 8.30 in the assay on B16; 6.57 in assay [1]; 9.00 in the assay on HCT-116; 9.00 in the assay on HCT-15; 7.89 with HT-29.

Regarding `COc1ccc(C(=O)c2cc3cc(OC)c(OC)c(OC)c3[nH]2)cc1F`, the pIC50 is less than 4.30 in the assay with B16 and 4.70 in assay [1].

In the case of `COc1cc2cc(C(=O)c3ccc(C)cc3)[nH]c2c(OC)c1OC`, the pIC50 in the assay with B16 is 5.00; in assay [1], less than 4.70; in the assay on HCT-116, less than 4.30; in the assay with HCT-15 it was less than 4.30; with HT-29 it was less than 4.30.
